Experimental data reported in ChEMBL document CHEMBL1147646, “Novel benzofuran derivatives for PET imaging of beta-amyloid plaques in Alzheimer's disease brains” (J Med Chem, 2006).
Each block holds one compound with its values, some of them ahead of it. The source made the active and inactive calls. The rule behind the calls is not given here.

Tests used:
[1] = biological target: T1, Amyloid-beta precursor protein (Homo sapiens, UniProt P05067); experiment: Displacement of [125I]IMPY from beta amyloid in human corpse AD brain
[2] = biological target: T1, Amyloid-beta precursor protein; experiment: Ability for neuropathological staining of cerebrovascular amyloid plaque in human corpse AD brain; format: functional
In short: (§1)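 Postmortem temporal cortex from two AD cases, 5 µm paraffin serial sections deparaffinized in xylene/ethanol, washed in water then PBS, immersed in compound solution at various concentrations (50% ethanol in PBS above 0.5 mM), PBS wash 15 min, mounted; viewed by fluorescence microscopy (G-filter); serial sections immunostained for Aβ and tau with DAB.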

[3] = biological target: T1, Amyloid-beta precursor protein; experiment: Labelling of accumulated amyloid plaque in Tg2576 transgenic mouse brain hippocampus expressing human APP after 30 mins; format: functional, tissue-based; settings: tested as the 11C-labelled form
[4] = biological target: T1, Amyloid-beta precursor protein; experiment: Ability for neuropathological staining of amyloid plaque in human corpse AD brain temporal cortex; format: functional, tissue-based; in short: as §1
[5] = biological target: T1, Amyloid-beta precursor protein; experiment: Labelling of accumulated amyloid plaque in Tg2576 transgenic mouse brain cerebral cortex expressing human APP after 30 mins; format: functional, tissue-based; settings: tested as the 11C-labelled form
[6] = biological target: Microtubule-associated protein tau (Homo sapiens) (UniProt P10636); experiment: Ability for neuropathological staining of neurofibrillary tangles in human corpse AD brain temporal cortex
Mus musculus [7] = species on record: Mus musculus; experiment: %Compound removed from ddY mouse brain after 30 mins; format: ADME, organism-based; settings: in vivo, 0.5 h
Mus musculus [8] = experiment: Ratio for drug uptake in iv dosed ddY mouse brain after 2 mins to after 30 mins; format: ADME, organism-based; settings: in vivo
[9] = Partition coefficient, log P at pH 7.4; format: physicochemical; settings: octanol/water

T1 sequence (P05067 whole entry): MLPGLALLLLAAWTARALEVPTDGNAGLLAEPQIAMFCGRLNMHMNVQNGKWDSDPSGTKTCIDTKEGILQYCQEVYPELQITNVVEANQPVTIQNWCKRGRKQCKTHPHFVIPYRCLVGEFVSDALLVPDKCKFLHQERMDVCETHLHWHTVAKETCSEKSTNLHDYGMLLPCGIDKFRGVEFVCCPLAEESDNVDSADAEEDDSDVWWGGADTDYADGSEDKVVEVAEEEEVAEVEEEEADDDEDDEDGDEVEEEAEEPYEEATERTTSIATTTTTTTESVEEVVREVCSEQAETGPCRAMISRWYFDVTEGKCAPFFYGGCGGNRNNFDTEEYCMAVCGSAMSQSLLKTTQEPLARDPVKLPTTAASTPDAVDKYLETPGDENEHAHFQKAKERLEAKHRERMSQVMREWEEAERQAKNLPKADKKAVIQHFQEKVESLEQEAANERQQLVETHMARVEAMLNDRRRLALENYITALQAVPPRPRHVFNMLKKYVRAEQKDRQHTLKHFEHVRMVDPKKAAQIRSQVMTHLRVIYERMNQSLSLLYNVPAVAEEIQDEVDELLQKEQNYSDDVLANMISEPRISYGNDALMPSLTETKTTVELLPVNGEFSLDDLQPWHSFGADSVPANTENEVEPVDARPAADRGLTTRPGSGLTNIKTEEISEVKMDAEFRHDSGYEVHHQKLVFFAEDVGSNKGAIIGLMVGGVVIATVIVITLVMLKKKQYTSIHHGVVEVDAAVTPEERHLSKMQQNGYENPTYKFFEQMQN
Sequence of Microtubule-associated protein tau (Homo sapiens) (P10636 whole entry, looked up): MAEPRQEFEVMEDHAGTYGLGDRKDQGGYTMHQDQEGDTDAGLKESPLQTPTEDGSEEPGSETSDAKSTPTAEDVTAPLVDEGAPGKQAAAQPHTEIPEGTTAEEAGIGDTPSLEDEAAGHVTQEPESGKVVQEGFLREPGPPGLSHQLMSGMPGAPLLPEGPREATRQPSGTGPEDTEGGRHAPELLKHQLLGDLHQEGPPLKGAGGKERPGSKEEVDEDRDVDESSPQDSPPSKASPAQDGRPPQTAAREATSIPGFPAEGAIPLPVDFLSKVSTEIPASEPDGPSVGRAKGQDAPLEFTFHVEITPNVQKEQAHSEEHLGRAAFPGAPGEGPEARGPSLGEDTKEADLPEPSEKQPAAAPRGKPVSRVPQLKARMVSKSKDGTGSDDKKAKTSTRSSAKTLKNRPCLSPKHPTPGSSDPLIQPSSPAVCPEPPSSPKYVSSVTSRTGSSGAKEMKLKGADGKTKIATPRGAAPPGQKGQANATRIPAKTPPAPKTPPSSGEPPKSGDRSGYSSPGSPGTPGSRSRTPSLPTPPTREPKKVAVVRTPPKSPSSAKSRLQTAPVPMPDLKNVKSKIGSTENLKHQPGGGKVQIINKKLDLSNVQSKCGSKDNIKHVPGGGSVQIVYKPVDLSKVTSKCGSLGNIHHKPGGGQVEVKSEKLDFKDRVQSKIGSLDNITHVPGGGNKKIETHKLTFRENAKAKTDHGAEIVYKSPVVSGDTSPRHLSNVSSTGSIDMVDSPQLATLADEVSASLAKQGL

Ki [1]: 11.5 nM
SMILES: Nc1ccc(-c2cc3cc(O)ccc3o2)cc1

Ki [1]: 2.3 nM
SMILES: COc1ccc2oc(-c3ccc(N)cc3)cc2c1

Activity [2]: Active | Activity [3]: Active | Ki [1]: 0.7 nM | Activity [4]: Active | Activity [5]: Active | Activity [6]: Active
SMILES: CNc1ccc(-c2cc3cc(O)ccc3o2)cc1

washout (Mus musculus [7]): 90% | Ratio (Mus musculus [8]): 0.07 | logD [9]: 2.36
SMILES: [11CH3]Nc1ccc(-c2cc3cc(O)ccc3o2)cc1

Ki [1]: 2.8 nM
SMILES: CN(C)c1ccc(-c2cc3cc(O)ccc3o2)cc1

Ki [1]: 1.3 nM
SMILES: CNc1ccc(-c2cc3cc(OC)ccc3o2)cc1

Ki [1]: 12 nM
SMILES: COc1ccc2oc(-c3ccc(N(C)C)cc3)cc2c1
